Results on 4 compounds are retold here after ChEMBL document CHEMBL1129428 (J Med Chem, 1996).

As usually defined, the TD50 is the 50% point of the dose-response relation for the toxic effect studied. One may read the ED50 as the dose at which the effect has come halfway, by size or by number of responders. Usually logP stands for the decadic logarithm of the partition coefficient of the neutral form, usually between octanol and water.

In series [1] the test system is Rattus norvegicus. Description: Compound was tested for anticonvulsant activity after Oral Administration into Rats by using MES screen test after 1h,dose 12.50 mg/kg; number of rats out of four which were protected. Format: functional. The following applies: dose 12.5 mg/kg. A digest of the protocol: (§1)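 Rats received the compound orally. […] Rats were tested in the MES screen at 0.25, 0.5, 1, 2 and 4 h. Each value is the number of rats protected out of 4. The test followed NINDS procedures.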

The test system of series [2] is Rattus norvegicus. Description: Compound was tested for anticonvulsant activity after Oral Administration into Rats by using MES screen test after 0.25h,dose 12.50 mg/kg; number of rats out of four which were protected. The following applies: dose 12.5 mg/kg. Format: functional. An outline of the steps:
as §1

Series [3] can be described thus: Compound was tested for toxicity after intraperitoneal injection into mice by using neurotoxicity screen test after 1 hr. The class given is organism-based. The following applies: mouse, in vivo, ip. An outline of the steps:
(§2)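 Quantitative intraperitoneal mouse testing in the MES, scPTZ or rotorod neurotoxicity screens at the peak time given for each compound (0.25–2 h). ED50 or TD50 reported in mg/kg with 95% CI and slope (SE).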

Series [4] deals with Mus musculus. Description: Anticonvulsant activity after intraperitoneal injection into mice by using MES screen test after 0.5 hr. Format: functional.
For series [5], the system named is Mus musculus. The series can be described thus: Anticonvulsant activity after intraperitoneal injection into mice by using scPTZ screen test after 4 hr. Format: functional.
The subject of series [6] is Rattus norvegicus. The series can be described thus: Compound was tested for anticonvulsant activity after Oral Administration into Rats by using MES screen test after 4h,dose 12.50 mg/kg; number of rats out of four which were protected. Format: functional. As to conditions: dose 12.5 mg/kg. A digest of the protocol: as §1
The test system of series [7] is Mus musculus. The series can be described thus: Toxicity after intraperitoneal injection into mice by using toxicity screen test after 0.5 hr. Format: organism-based. The following applies: in vivo, ip. A digest of the protocol: (§3)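 Mice injected intraperitoneally at 30, 100 and 300 mg/kg and examined 0.5 and 4 h afterwards. Each entry is the minimum dose giving activity (MES protection, scPTZ protection, or rotorod failure for neurotoxicity) in half or more of the mice. Activity is called absent if nothing occurs at 300 mg/kg.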

For series [8], the system named is Mus musculus. Description: Compound was tested for anticonvulsant activity after intraperitoneal injection into mice by using scPTZ screen test after 0.25 hr. The class given is functional. The following applies: ip. A digest of the protocol: as §2
The subject of series [9] is Mus musculus. Description: Compound was tested for toxicity after intraperitoneal injection into mice by using toxicity screen test after 4 hr. Format: organism-based. The following applies: in vivo, ip. An outline of the steps: as §3
For series [10], the system named is Rattus norvegicus. Description: Compound was tested for anticonvulsant activity after Oral Administration into Rats by using MES screen test after 0.5h,dose 12.50 mg/kg; number of rats out of four which were protected. The class given is functional. As to conditions: dose 12.5 mg/kg. A digest of the protocol: as §1
For series [11], the system named is Rattus norvegicus. The series can be described thus: Compound was tested for anticonvulsant activity after Oral Administration into Rats by using MES screen test after 2h,dose 12.50 mg/kg; number of rats out of four which were protected. As to conditions: dose 12.5 mg/kg. Format: functional. An outline of the steps: as §1
For series [12], the system named is Mus musculus. Description: Compound was tested for anticonvulsant activity after intraperitoneal injection into mice by using MES screen test after 0.5 hr. Format: functional. As to conditions: ip. A digest of the protocol: as §3
Series [13] has as its system Mus musculus. Description: Anticonvulsant activity after intraperitoneal injection into mice by using scPTZ screen after 0.5 hr. Format: functional.
The test system of series [14] is Mus musculus. The series can be described thus: Anticonvulsant activity after intraperitoneal injection into mice measured in a maximal electroshock scree (MES) screen. Format: functional. In general terms: In the maximal electroshock model the usual endpoint is tonic extension of the hind limbs.
In series [15] the test system is Mus musculus. Description: Compound was tested for anticonvulsant activity after intraperitoneal injection into mice by using MES screen test after 4 hr. The class given is functional. The following applies: ip. A digest of the protocol:
as §3

Series [16] concerns Rattus norvegicus. The series can be described thus: Compound was tested for anticonvulsant activity after Oral Administration into Rats by using MES screen test after 2h,dose 12.5 mg/kg; number of rats out of four which were protected. Format: functional. An outline of the steps: as §1
Series [17] is described as follows: Compound was tested for toxicity after intraperitoneal injection into mice by using neurotoxicity screen test after 4 hr. The class given is organism-based. The following applies: mouse, in vivo, ip. A digest of the protocol: as §3
Series [18] has as its system Rattus norvegicus. Description: Compound was tested for anticonvulsant activity after Oral Administration into Rats by using MES screen test after 0.25h,dose 12.5 mg/kg; No activity was demonstarted. Format: functional, organism-based. Also noted: dose 12.5 mg/kg. An outline of the steps:
as §1

Series [19] concerns Rattus norvegicus. Description: Compound was tested for anticonvulsant activity after Oral Administration into Rats by using MES screen test after 4h,dose 12.5 mg/kg; number of rats out of four which were protected. The class given is functional. A digest of the protocol: as §1
For series [20], the system named is Rattus norvegicus. Description: Anticonvulsant activity after oral administration into rats. Format: functional. Also noted: concentration or dose not given beside the values.
Series [21] deals with Rattus norvegicus. Description: Compound was tested for anticonvulsant activity after Oral Administration into rat by using MES screen test after 4 hr. Format: functional. A digest of the protocol: (§4)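 Rats dosed orally, typically at 50 mg/kg first, then mostly 12.5 mg/kg (some compounds at 30 mg/kg), and tested by maximal electroshock. Four rats per compound, scored at 0.25, 0.5, 1, 2 and 4 h as the number of rats protected out of 4.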

A short description of series [22]: Protection index = TD50/ED50 (MES). The following applies: mouse, in vivo; read-out: PI.
Series [23] concerns Rattus norvegicus. Description: Compound was tested for anticonvulsant activity after Oral Administration into Rats by using MES screen test after 1h,dose 12.5 mg/kg; number of rats out of four which were protected. The class given is functional. A digest of the protocol:
as §1

Series [24] concerns Rattus norvegicus. The series can be described thus: Compound was tested for anticonvulsant activity after Oral Administration into rat by using MES screen test after 2 hr. Format: functional. A digest of the protocol:
as §4

Series [25] in a line: Partition coefficient (logP). Format: physicochemical. As to conditions: octanol/water. An outline of the steps: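 Partition between 1-octanol and buffer at pH 7.4, with solutions prepared in 1-octanol before buffer is added. Quantified by UV, using λmax and ε values measured in 1-octanol.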
A short description of series [26]: Compound was tested for toxicity after intraperitoneal injection into mice by using neurotoxicity screen test after 2 hr. The class given is organism-based. The following applies: mouse, in vivo, ip. A digest of the protocol:
as §2

In series [27] the test system is Mus musculus. The series can be described thus: Compound was tested for anticonvulsant activity after intraperitoneal injection into mice by using scPTZ screen test after 1 hr. Format: functional. As to conditions: ip. A digest of the protocol: as §2
Series [28] in a line: Compound was tested for toxicity after oral administration in rat by using neurotoxicity screen test after 4 hr. The class given is organism-based. As to conditions: in vivo. An outline of the steps: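 Rat neurotoxicity after oral dosing, observed at 0.25, 0.5, 1, 2, 4, 6, 8 and 24 h (8 h omitted for one compound).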
Series [29] relates to Mus musculus. The series can be described thus: Compound was tested for anticonvulsant activity after intraperitoneal injection into mice by using MES screen test after 1 hr. The class given is functional. As to conditions: ip. A digest of the protocol: as §2
The subject of series [30] is Rattus norvegicus. The series can be described thus: Compound was tested for anticonvulsant activity after Oral Administration into Rats by using MES screen test after 0.25h,dose 12.5 mg/kg; number of rats out of four which were protected. Format: functional. An outline of the steps:
as §1

Series [31] relates to Mus musculus. Description: Compound was tested for anticonvulsant activity after intraperitoneal injection into mice by using scPTZ screen test after 2 hr. The class given is functional. As to conditions: ip. A digest of the protocol:
as §2

Series [32] is described as follows: Protection index = TD50/ED50. Format: ADME. As to conditions: read-out: PI.
The subject of series [33] is Rattus norvegicus. The series can be described thus: Compound was tested for anticonvulsant activity after Oral Administration into Rats by using MES screen test after 4h,dose 30 mg/kg; number of rats out of four which were protected. Format: functional. A digest of the protocol:
as §1

Series [34] has as its system Mus musculus. The series can be described thus: Compound was tested for anticonvulsant activity after intraperitoneal injection into mice by using MES screen test after 2 hr. Format: functional. As to conditions: ip. An outline of the steps:
as §2

Series [35] has as its system Rattus norvegicus. The series can be described thus: Compound was tested for anticonvulsant activity after Oral Administration into Rats by using MES screen test after 0.5h,dose 30 mg/kg; number of rats out of four which were protected. The class given is functional. A digest of the protocol: as §1
For series [36], the system named is Rattus norvegicus. The series can be described thus: Compound was tested for anticonvulsant activity after Oral Administration into Rats by using MES screen test after 2h,dose 30 mg/kg; number of rats out of four which were protected. Format: functional. An outline of the steps:
as §1

Series [37] deals with Rattus norvegicus. Description: Compound was tested for anticonvulsant activity after Oral Administration into Rats by using MES screen test after 0.25h,dose 30 mg/kg; number of rats out of four which were protected. Format: functional. An outline of the steps: as §1
Series [38] deals with Rattus norvegicus. Description: Compound was tested for anticonvulsant activity after Oral Administration into Rats by using MES screen test after 1h,dose 30 mg/kg; number of rats out of four which were protected. The class given is functional. A digest of the protocol: as §1

Regarding `Cc1ccc(Oc2ccc(/C=N/NC(N)=O)cc2)c(C)c1`, the Activity is 4 in series [1]; 1 in series [2]; 4 in [6]; 4 in [10]; 4 in series [11]. Further, the TD50 at 1 h in [3] stood at 37 mg/kg. Further, the Dose came out at 30 mg/kg in [4]; 30 mg/kg in [5]; 300 mg/kg in series [7]; 100 mg/kg in [9]; 30 mg/kg in series [13]; 30 mg/kg in series [14]. Further, the ED50 in [8] stood at 33.6 mg/kg; in series [12] it was 4.6 mg/kg.
As to `CC/C(=N/NC(N)=O)c1ccc(Oc2ccc(Br)cc2)cc1`, the values for the ED50 in series [15] and in series [21] were 6.71 mg/kg and 4.39 mg/kg, respectively. The Activity is 4 in series [16]; “No activity” in series [18]; 4 in series [19]; 2 in series [20]; 4 in series [23]. Besides, the TD50 at 4 h in [17] is 52.5 mg/kg. Further, the Dose came out at 30 mg/kg in series [4]; 300 mg/kg in [7]; 100 mg/kg in [9]; 100 mg/kg in [13]; 30 mg/kg in [14]. The selectivity ratio in [22] is 7.82.
In the case of `NC(=O)N/N=C/c1ccc(Sc2ccc(F)cc2)cc1`, the ED50 is 4.98 mg/kg in [24], above 120 mg/kg in series [27] and 12.4 mg/kg in series [29]. Moreover, in [25], the logP stood at 2.8. The Activity in [16] is reported as 4; in series [19], 4; in [20] it was 3; in series [23], 4; in series [30], 1. The compound also displayed a TD50 at 2 h in [26] of 88 mg/kg. Further, the Dose in series [4] was 30 mg/kg; in [7] it was 300 mg/kg; in [9], 100 mg/kg; in series [13], 30 mg/kg; in [14], 30 mg/kg. Besides, the TD50 at 4 h in series [28] was determined as 183 mg/kg.
In the case of `C/C(=N/NC(N)=O)c1ccc(Oc2ccc(Cl)cc2)cc1`, the ED50 in series [31] is 34.4 mg/kg; in series [21], 2.92 mg/kg; in series [34], 9.14 mg/kg. The same compound came in with a TD50 at 2 h in [26] of 76.5 mg/kg. Also, the values for the selectivity ratio in series [32] and in series [22] were 2.23 and 8.37, respectively. Further, the Dose in series [4] stood at 30 mg/kg; in series [5], 30 mg/kg; in series [7], 300 mg/kg; in [9] it was 100 mg/kg; in [14], 30 mg/kg. The Activity came to 4 in [33]; 4 in series [35]; 4 in series [36]; 3 in series [37]; 4 in series [38]. Besides, the TD50 at 4 h in series [28] was below 500 mg/kg.
